From ChEMBL document CHEMBL3600305, “Flemingin-Type Prenylated Chalcones from the Sarawak Rainforest Plant Desmodium congestum” (J Nat Prod, 2015)
In brackets after ≈: the same amount, converted by molar mass.

How the values were obtained:
Streptococcus pneumoniae = test: Antibacterial activity against multidrug-resistant Streptococcus pneumoniae ATCC 700677 after 24 hrs; format: functional; conditions: ATCC 700677, 24 h
Summary of the method: (§1)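 Broth microdilution in MHB. Overnight cultures grown at 37 °C with shaking, diluted 40-fold and grown 2−3 h to mid-log, then added at a final 5 × 10^5 CFU/mL. Compounds in 2-fold serial dilution, final 0.015−32 μg/mL, in duplicate. Incubated 24 h at 37 °C. MIC read visually as the lowest concentration with no visible growth. Vancomycin, daptomycin and colistin served as controls.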

Enterococcus faecium = test: Antibacterial activity against multidrug-resistant Enterococcus faecium ATCC 51559 expressing VanA after 24 hrs; format: functional; conditions: ATCC 51559, 24 h; summary of the method: as §1
Enterococcus faecalis = test: Antibacterial activity against Enterococcus faecalis clinical isolate expressing VanA after 24 hrs; format: functional; summary of the method: as §1
Staphylococcus aureus [1] = test: Antibacterial activity against methicillin-resistant Staphylococcus aureus ATCC 43300 after 24 hrs; format: functional; conditions: ATCC 43300, 24 h; summary of the method: as §1
Staphylococcus aureus [2] = test: Antibacterial activity against glycopeptide-intermediate Staphylococcus aureus NRSA-NRS 17 after 24 hrs; format: functional; conditions: NRSA-NRS 17, 24 h
Summary of the method: as §1, with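 “cultures” for “cultures grown”, “at” for “at a”, “series,” for “serial dilution,”, “as” for “as the”, “colistin” for “colistin served”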

Escherichia coli = test: Antibacterial activity against Escherichia coli ATCC 25922 after 24 hrs; format: functional
Summary of the method: as §1, with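 “cultures” for “cultures grown”, “at” for “at a”, “series,” for “serial dilution,”, “as” for “as the”, “colistin” for “colistin served”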

HEK293 = test: Cytotoxicity against human HEK293 cells after 24 hrs; format: cell-based; conditions: HEK293, 24 h
Summary of the method: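 HEK293 cells seeded at 3000/well in DMEM with 10% FBS, attached 24 h at 37 °C, 5% CO2. Compounds from 1.28 mg/mL DMSO stock in 1:3 serial dilutions, final DMSO 1%, 24 h exposure. Resazurin 10 μM added for 2 h; fluorescence ex/em 560/590 nm. Four replicates; viability normalised to 1% DMSO and negative controls. Tamoxifen positive control.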

Staphylococcus aureus [3] = test: Antibacterial activity against methicillin-resistant and glycopeptide-intermediate Staphylococcus aureus NRSA-NRS 1 after 24 hrs; format: functional; conditions: NRSA-NRS 1, 24 h; summary of the method: as §1

Molecule | MIC (Streptococcus pneumoniae) [µg/mL] | MIC (Enterococcus faecium) [µg/mL] | MIC (Enterococcus faecalis) [µg/mL] | MIC (Staphylococcus aureus [1]) [µg/mL] | MIC (Staphylococcus aureus [2]) [µg/mL] | MIC (Escherichia coli; ATCC 25922, 24 h) [µg/mL] | IC50 (HEK293) [µM] | MIC (Staphylococcus aureus [3]) [µg/mL] | MIC (Escherichia coli) [µg/mL]
COc1cc(C(=O)/C=C/c2cccc(O)c2O)c(O)c2c1OC(C)(CCC=C(C)C)C=C2 (stereo not drawn) | 32 (≈ 73.3 µM) | 32 (≈ 73.3 µM) | 16 (≈ 36.7 µM) | 32 (≈ 73.3 µM) | > 32 | > 32 | 37 | 32 (≈ 73.3 µM) | –
CCCCCCCCCC(=O)N[C@@H](Cc1c[nH]c2ccccc12)C(=O)N[C@H](CC(N)=O)C(=O)N[C@@H](CC(=O)O)C(=O)N[C@@H]1C(=O)NCC(=O)N[C@@H](CCCN)C(=O)N[C@@H](CC(=O)O)C(=O)N[C@H](C)C(=O)N[C@@H](CC(=O)O)C(=O)NCC(=O)N[C@H](CO)C(=O)N[C@@H]([C@H](C)CC(=O)O)C(=O)N[C@@H](CC(=O)c2ccccc2N)C(=O)O[C@@H]1C | 2 (≈ 1.23 µM) | 16 (≈ 9.87 µM) | 8 (≈ 4.94 µM) | 1.2 (≈ 0.74 µM) | 8 (≈ 4.94 µM) | – | – | 16 (≈ 9.87 µM) | –
CN[C@H](CC(C)C)C(=O)N[C@H]1C(=O)N[C@@H](CC(N)=O)C(=O)N[C@H]2C(=O)N[C@H]3C(=O)N[C@H](C(=O)N[C@H](C(=O)O)c4cc(O)cc(O)c4-c4cc3ccc4O)[C@H](O)c3ccc(c(Cl)c3)Oc3cc2cc(c3O[C@@H]2O[C@H](CO)[C@@H](O)[C@H](O)[C@H]2O[C@H]2C[C@](C)(N)[C@H](O)[C@H](C)O2)Oc2ccc(cc2Cl)[C@H]1O [VANCOMYCIN] | 2 (≈ 1.38 µM) | > 32 | > 32 | – | 8 (≈ 5.52 µM) | – | – | 8 (≈ 5.52 µM) | –
COLISTIN | – | – | – | – | – | – | – | – | 0.25
COc1cc(C(=O)/C=C/c2cc(O)ccc2O)c(O)c2c1OC(C)(CCC=C(C)C)C=C2 (stereo not drawn) | 32 (≈ 73.3 µM) | 32 (≈ 73.3 µM) | 16 (≈ 36.7 µM) | 32 (≈ 73.3 µM) | > 32 | > 32 | 21 | 32 (≈ 73.3 µM) | –
